This is a sample that favours compounds with a hit; in the whole collection about 2.2% have one here.
SIAE primary – inhibitors of human sialic acid acetylesterase SIAE; Q9HAT2; SIAE FP-Rh probe binding, fluorescence polarization; inhibition, % at 9.66 µM; 370,000 tested, 0.69% active;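 active = inhibition above a cutoff: mean of compounds within the control limits plus 3 SD of those, cut at about 17% in these data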;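 note: 0% = plate median of compound wells and 100% = probe without SIAE protein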
HTRA1 inh – inhibitors of human serine peptidase HTRA1; inhibition, % at 5.96 µM; 340,000 tested, 0.5% active; recombinant HTRA1, FP-rhodamine activity-based probe, fluorescence polarization; Q92743; in the data active = inhibition above about 36%;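 note: 0% = enzyme with DMSO and 100% = wells lacking enzyme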
LEDGF integ inh – blocks HIV-1 LEDGF/p75-dependent DNA integration; TR-FRET IN-LEDGF/p75 DNA integration, Eu/Cy5; inhibition, % at 3.7 µM; 370,000 tested, 0.64% active;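 active = inhibition above the screen-wide mean plus 3 SD, cut at about 13% in these data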;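 note: signal is the Cy5 over europium emission ratio at 671 and 618 nm; 0% = plate median of compound wells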
TDP2 absorb – TDP2 (human) inhibition, absorbance primary screen | O95551 | recombinant TDP2, T5PNP hydrolysis, p-nitrophenol absorbance 415 nm | inhibition, % at 12.8 µM | 370,000 tested, 0.34% active | AID 720702;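 active = inhibition above the mean of all tested compounds plus 3 SD, set per campaign, cut at about 25% in these data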;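 note: 0% = DMSO with enzyme and 100% = buffer with substrate but no TDP2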
Target sequence (O95551 whole entry, looked up): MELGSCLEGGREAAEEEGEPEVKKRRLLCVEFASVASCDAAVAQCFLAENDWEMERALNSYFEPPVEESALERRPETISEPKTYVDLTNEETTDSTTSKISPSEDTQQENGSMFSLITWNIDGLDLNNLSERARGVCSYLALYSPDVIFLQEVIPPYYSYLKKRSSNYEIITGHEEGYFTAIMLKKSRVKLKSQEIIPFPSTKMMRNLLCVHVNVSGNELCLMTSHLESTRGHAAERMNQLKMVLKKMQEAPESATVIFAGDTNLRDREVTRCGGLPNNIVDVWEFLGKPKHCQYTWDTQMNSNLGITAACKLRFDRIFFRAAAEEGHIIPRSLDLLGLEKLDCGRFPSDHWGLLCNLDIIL
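Test system: Human TDP2 enzyme | Reagent: 5 mM T5PNP | Compound dosing: 12.8 µM single point, 1% DMSO | Incubation: Enzyme reaction with compound for 2 h at 37 °C | Technique: p-Nitrophenol epi absorbance | Read-out: % inhibition relative to enzyme-containing and enzyme-free wells | Benchmarks: High control without enzyme, low control DMSO plus TDP2 | Replicates: Singlicate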
mABHD4 FP – ABHD4 (mouse) inhibition, primary FP screen | Q8VD66 | purified mABHD4, FP-Rh probe fluorescence polarization | inhibition, % at 8.92 µM | 370,000 tested, 0.54% active | AID 720543;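 active = inhibition exceeding the mean over every tested compound plus 3 SD, cut at about 30% in these data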;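 note: 0% = plate median of compound wells and 100% = S159A mutant with DMSO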
Target sequence (Q8VD66 whole entry, looked up): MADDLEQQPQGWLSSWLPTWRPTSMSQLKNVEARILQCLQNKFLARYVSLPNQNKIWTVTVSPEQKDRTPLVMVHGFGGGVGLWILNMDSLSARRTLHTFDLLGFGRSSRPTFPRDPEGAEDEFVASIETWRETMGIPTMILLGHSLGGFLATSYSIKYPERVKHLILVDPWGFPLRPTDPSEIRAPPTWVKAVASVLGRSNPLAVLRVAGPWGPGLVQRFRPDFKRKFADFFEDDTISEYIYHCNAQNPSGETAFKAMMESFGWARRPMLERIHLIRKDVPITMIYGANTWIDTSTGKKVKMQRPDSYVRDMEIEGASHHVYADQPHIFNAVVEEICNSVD
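Assay system: mABHD4 protein; medium: HEPES pH 7.0, NaCl, Pluronic buffer; dosing: 8.92 µM, single dose; schedule: 45 min + 60 min at 25 °C; signal: FP readout, ex 525 nm / em 598 nm; read-out: normalized percent inhibition of probe labeling; repeats: single replicate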
TCR-CD3 inh – human TCR-CD3 binding inhibition; AID 651800; TAMRA-labeled TCR probe fluorescence, biochemical; 360,000 tested, 0.37% active; inhibition, % at 9.4 µM; in the data active = inhibition above about 19%;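 note: recombinant mutant TCR 2C K166C tagged with TAMRA read by polarization; 0% = receptor in buffer alone and 100% = receptor with positive control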
Active calls of the source: *; . = no result given; ! = not active in a repeat.

SMILES | SIAE primary | HTRA1 inh | LEDGF integ inh | TDP2 absorb | mABHD4 FP | TCR-CD3 inh
Cc1ccc(N2C(=O)[C@@H]3[C@H](C2=O)C2c4ccccc4C=CN2[C@@H]3C(=O)c2ccco2)c(C)c1 (some centres not stated) | -2 | -2 | 10 | 26* | 10 | -9
COC(=O)N/N=C1/C/C(=N\NC(=O)OC)c2ccccc21 | 5 | 8 | 32* | 50* | 6 | 1
CC1CCc2c(sc(NC(=O)/C=C/c3cccs3)c2C(=O)O)C1 (configuration not stated) | -1 | -2 | 31* | -7 | 2 | -3
Cc1c(Cl)cccc1NC(=O)CNC(=O)c1cn(-c2ccccc2)nc1-c1cccnc1 | -7 | -39 | 2 | -6 | -19 | -2
CC1(C)S[C@@H]2[C@H](NC(=O)[C@H](N)c3ccccc3)C(=O)N2[C@H]1C(=O)O | -2 | 0 | 52*! | 10 | -8 | 8
COc1ccccc1N1CSC2=C(C#N)C(c3ccc(SC)cc3)CC(=O)N2C1 (configuration not stated) | -17 | 1 | 7 | 1 | 31* | 6
O=c1cc(-c2ccc(O)c(O)c2)oc2cc(O[C@@H]3O[C@H](CO)[C@@H](O)[C@H](O)[C@H]3O)cc(O)c12 | . | 60* | . | . | . | .
C(=N\Nc1nc2ccccc2s1)/c1cccs1 | 4 | 13 | 1 | -1 | 20 | -11
Cn1c(SCC(=O)Nc2ccc(S(=O)(=O)Nc3nccs3)cc2)nc2sc3c(c2c1=O)CCCC3 | -42 | . | 6 | 6 | -58 | .
Cc1cc2occ(CC(=O)N(C)CC(=O)Nc3ccccc3Br)c2cc1C | -1 | -10 | -2 | 4 | 0 | 0
C=CCN1C(C(=O)OCC)CSCCS1(=O)=O (configuration not stated) | -7 | . | -1 | -1 | -2 | 1
NC(=S)NN=Cc1nccc2ccccc12 | -2 | 21 | 1 | -5 | 29 | -5
CC1CC(=O)c2c(cc3c(-c4c(O)cc(O)c5c(O)c6c(cc45)OC(C)CC6=O)c(O)cc(O)c3c2O)O1 (configuration not stated) | . | 78* | . | . | . | .
COc1ccc(CSc2nnc(SCC(=O)Nc3ccc(S(N)(=O)=O)cc3)s2)cc1 | -11 | . | -3 | -2 | -13 | .
O=C(Cn1ccnc1[N+](=O)[O-])N(CCO)CCO | -2 | 1 | -2 | -5 | -5 | -3
CCC(C)c1ccc(NC(=O)CSc2nnc(-c3cccc(C)c3)n2C)cc1 (configuration not stated) | -1 | . | -2 | -7 | -4 | .
COc1ccc(NC(=O)N(C)C[C@H]2Oc3ccc(NC(=O)Nc4c(C)noc4C)cc3C(=O)N([C@H](C)CO)C[C@H]2C)cc1 | 17* | 3 | -1 | 4 | 4 | 4
CN(C)CCNc1ccc2nnn3c4ccc(O)cc4c(=O)c1c23 | 4 | 1 | -2 | 2 | 12 | 3
CN(C)C(=O)c1cn(-c2ccccc2)nc1-c1cccs1 | -4 | -2 | 17* | -4 | 2 | -7
CCN(CC)c1ccc2cc(NC(=O)CCC(=O)O)c(=O)oc2c1 | 9 | 19 | 1 | -10 | 58* | 16
COc1cc2oc3cc(C#Cc4ccc(N)cc4)ccc3c(=O)c2cc1OC | -9 | -14 | 4 | -14 | -41 | -14
C=CCOc1cccc(C2C(C(=O)c3ccco3)=C(O)C(=O)N2Cc2ccco2)c1 (configuration not stated) | 2 | 5 | 6 | -14 | 7 | -9
O=C(CN1C(=O)S/C(=C\c2ccc(-c3cc(C(=O)O)ccc3Cl)o2)C1=O)Nc1ccc2c(c1)OCO2 | -18 | -27 | 18* | -17 | 17 | 12
COc1ccc(-c2cc(NC(=O)Cc3c(C)[nH]c4ccccc34)ccc2Nc2cccnc2)cc1F | 17 | . | -2 | -4 | 9 | -5
Cc1cc2c(NC(=O)CCCC(=O)O)cccc2nn1 | 2 | -5 | 1 | 7 | 2 | -6
SMILES | SIAE primary | HTRA1 inh | LEDGF integ inh | TDP2 absorb | mABHD4 FP | TCR-CD3 inh
O=C(NN1C(=O)CSC1=S)C(=O)NN1C(=O)CSC1=S | -14 | -3 | 29* | 1 | -38 | 8
COc1ccc(CC(=O)N/N=C/c2cccnc2)cc1OC | 2 | 3 | -3 | -7 | -3 | 1
O=C(O)c1cc(S(=O)(=O)Nc2ccc3oc(=O)sc3c2)ccc1O | -2 | . | 16* | 0 | 22 | 1
COc1cc(CNc2cccc3c2S(=O)(=O)N([C@H](C)c2ccccc2)C[C@@H](COCc2ccccc2)O3)cc(OC)c1OC | -13 | . | 0 | -3 | -8 | 1
COc1ccc(NC(=O)c2cccc3ccccc23)cc1OC | 1 | 2 | -1 | 3 | -5 | -4
CCOc1cc(C2Nc3cccc4cccc(c34)N2)ccc1O | . | 37* | . | . | . | .
CSCc1c(C(=O)OCC(=O)c2ccc[nH]2)oc2ccccc12 | 0 | -1 | 19* | -3 | 20 | 3
COC(=O)Cc1c([C@H](C)[C@@H](OC)c2ccccc2Br)nnn1Cc1ccccc1 | 3 | . | -4 | 1 | -1 | 4
C/C(=N\OCc1nc2ccccc2c(=O)n1/N=C/c1cc([N+](=O)[O-])ccc1O)c1ccccc1 | -11 | 30 | -4 | -11 | 3 | 23*
COC(=O)CCC(=O)OC1(C)C(=O)C2=CN(CCc3ccccn3)C(c3ccc(OC)cc3)=CC2=C(Br)C1=O (configuration not stated) | . | 37* | . | . | . | .
Nc1[nH]c(C(=O)c2ccc(Br)cc2)c(-c2ccc(Cl)c(Cl)c2)c1C(=O)NCCc1c[nH]c2ccccc12 | 14 | . | 1 | -5 | 15 | -2
COc1ccccc1-c1nnc2n1N=C(c1ccc(O)c(O)c1)CS2 | . | 43* | . | . | . | .
CC1=NN(c2ccccc2)C(=O)/C1=C\c1ccc(Oc2ccc([N+](=O)[O-])cc2[N+](=O)[O-])cc1 | 10 | 1 | 31* | 78* | 10 | 1
COc1cccc(/C=C2\CC3(OC(=O)C(C)(C)C)CCCN2C3)c1 (configuration not stated) | 1 | . | -2 | 0 | 7 | .
COCc1cc(=O)n2[nH]c(-c3ccsc3-n3c(C)ccc3C)cc2n1 | -11 | 35 | 81* | 5 | 15 | -6
CC(=O)NCCC(=O)Nc1sc2c(c1-c1nc3ccccc3[nH]1)CCCC2 | 11 | -3 | -5 | -3 | 7 | 5
COc1ccc(CC(C)NCC(O)c2ccc(O)c(NC=O)c2)cc1 (configuration not stated) | 7 | 3 | -7 | 3 | -1 | 27*!
CC(=O)c1c(C)oc2ccc(NS(=O)(=O)c3ccc(O)c(C(=O)O)c3)cc12 | -4 | -5 | 1 | -9 | 1 | 4
C/C(=N\Nc1ccc(S(=O)(=O)Nc2ccc(Cl)cc2)cc1[N+](=O)[O-])c1ccc(N2CCOCC2)cc1 | 24* | 9 | 1 | 5 | 4 | 4
Cc1ccccc1CN1[C@@H](C)[C@H](c2ccccc2)Oc2cccc(NCC(C)C)c2S1(=O)=O | 1 | . | 2 | -8 | 3 | 1

Screening data deposited in PubChem by The Scripps Research Institute Molecular Screening Center.
